Data taken from ChEMBL document CHEMBL2407024, “Antimicrobial activity of imidazo[1,5-a]quinoxaline derivatives with pyridinium moiety” (Eur J Med Chem, 2013).

Columns and labels:
Bacillus cereus [1] = experiment: Antibacterial activity against Bacillus cereus 8035 measured every 24 hrs for 5 days by conventional dilution method; assay type: functional
Outline: (§1)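 Broth dilution in nutrient broth, inoculum 3 × 10⁵ cfu/ml. MIC is the lowest concentration showing no growth, read visually every 24 h over 5 days. Run alongside a positive growth control and standard drug controls. Tests in duplicate, repeated twice.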

Staphylococcus aureus [2] = experiment: Antibacterial activity against Staphylococcus aureus 209p measured every 24 hrs for 5 days by conventional dilution method; assay type: functional; outline: as §1
Pseudomonas aeruginosa [3] = experiment: Antibacterial activity against Pseudomonas aeruginosa 9027 measured every 24 hrs for 5 days by conventional dilution method; assay type: functional; outline: as §1
[4] = system: Trichophyton mentagrophytes; experiment: Fungicidal activity against Trichophyton mentagrophytes after 6 hrs; assay type: functional
Outline: (§2)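 Tubes of test compound (5 to 500 per ml, 1 mL in nutrient agar) with fungi were incubated at 26 °C for 6 h. Inocula were then prepared in Sabouraud dextrose broth and incubated at 26 °C. The fungicidal concentration is the one giving total cell death.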

Aspergillus niger [5] = experiment: Antifungal activity against Aspergillus niger BKMF-1119 measured every 24 hrs for 14 days by conventional dilution method; assay type: functional
Outline: (§3)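 Dilution assay in Sabouraud dextrose broth, inoculum 2 × 10^3–4 cfu/ml. MIC is the lowest concentration with no visible growth after 14 days of incubation. Run alongside a positive growth control and standard drug controls. Tests in duplicate, repeated twice.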

Candida albicans [6] = experiment: Fungicidal activity against Candida albicans 885-653 after 6 hrs; assay type: functional; conditions: 885-653, 6 h; outline: as §2
[7] = system: Trichophyton mentagrophytes; experiment: Antifungal activity against Trichophyton mentagrophytes measured every 24 hrs for 14 days by conventional dilution method; assay type: functional; outline: as §3
[8] = Acute toxicity in ip dosed mouse; assay type: organism-based; conditions: in vivo
Outline: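 Mice; each compound given at 5 dose levels, 10 animals per dose (n = 50 per compound). Animals observed for 72 h; toxicity expressed as average lethal dose (LD50) calculated from mortality across dose groups.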

Pseudomonas aeruginosa [9] = experiment: Bactericidal activity against Pseudomonas aeruginosa 9027 after 4 hrs; assay type: functional; conditions: Pseudomonas aeruginosa, 9027, 4 h
Outline: (§4)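 Tubes contained 1 mL test compound in nutrient agar, 5 to 500 per ml. Bacteria in normal saline broth (3 × 10⁵ cfu/ml, 1 mL) were added and held 4 h, then transferred onto meal-peptone agar plates and incubated at 37 °C. MBC is the dilution giving total cell death.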

Escherichia coli [10] = experiment: Antibacterial activity against Escherichia coli F-50 measured every 24 hrs for 5 days by conventional dilution method; assay type: functional; outline: as §1
Aspergillus niger [11] = experiment: Fungicidal activity against Aspergillus niger BKMF-1119 after 6 hrs; assay type: functional; conditions: BKMF-1119, 6 h; outline: as §2
Staphylococcus aureus [12] = experiment: Bactericidal activity against Staphylococcus aureus 209p after 4 hrs; assay type: functional; outline: as §4
Bacillus cereus [13] = experiment: Bactericidal activity against Bacillus cereus 8035 after 4 hrs; assay type: functional; conditions: Bacillus cereus, 8035, 4 h; outline: as §4
Escherichia coli [14] = experiment: Bactericidal activity against Escherichia coli F-50 after 4 hrs; assay type: functional; conditions: F-50, 4 h; outline: as §4
Candida albicans [15] = experiment: Antifungal activity against Candida albicans 885-653 measured every 24 hrs for 14 days by conventional dilution method; assay type: functional; outline: as §3

Compound `CCCCCCCCC[n+]1cccc(-c2nc(-c3ccccc3)c3c(=O)n(CCCCCC)c4ccccc4n23)c1.[Br-]` has an MIC (Bacillus cereus [1]) of 0.97 µg/mL, an MIC (Staphylococcus aureus [2]) of 0.97 µg/mL and an MIC (Pseudomonas aeruginosa [3]) greater than 500 µg/mL. For the same compound, the MFC [4] was 250 µg/mL, the MIC (Aspergillus niger [5]) was greater than 500 µg/mL and the MFC (Candida albicans [6]) was 50 µg/mL. The MIC [7] was 250 µg/mL, the LD50 [8] was 120 mg/kg and the MBC (Pseudomonas aeruginosa [9]) was greater than 500 µg/mL. The MIC (Escherichia coli [10]) was 500 µg/mL, the MFC (Aspergillus niger [11]) was greater than 500 µg/mL and the MBC (Staphylococcus aureus [12]) was 5 µg/mL. It also gave an MBC (Bacillus cereus [13]) of 50 µg/mL, an MBC (Escherichia coli [14]) of 500 µg/mL and an MIC (Candida albicans [15]) of 0.97 µg/mL.

For `CCCCCCCCC[n+]1cccc(-c2nc(-c3ccccc3)c3c(=O)n(CCCCCC)c4ccccc4n23)c1.[I-]`, the MIC (Bacillus cereus [1]) was 0.78 µg/mL, the MIC (Staphylococcus aureus [2]) was 0.78 µg/mL and the MIC (Pseudomonas aeruginosa [3]) was greater than 500 µg/mL. For the same compound, the MFC [4] was greater than 500 µg/mL, the MIC (Aspergillus niger [5]) was greater than 500 µg/mL and the MFC (Candida albicans [6]) was 500 µg/mL. For the same compound, the MIC [7] was greater than 500 µg/mL, the LD50 [8] was 52.5 mg/kg and the MBC (Pseudomonas aeruginosa [9]) was greater than 500 µg/mL. The MIC (Escherichia coli [10]) was greater than 500 µg/mL, the MFC (Aspergillus niger [11]) was greater than 500 µg/mL and the MBC (Staphylococcus aureus [12]) was 5 µg/mL. The MBC (Bacillus cereus [13]) was 500 µg/mL, the MBC (Escherichia coli [14]) was greater than 500 µg/mL and the MIC (Candida albicans [15]) was 500 µg/mL.
